# Laboratory results: ChEMBL document CHEMBL4014326, “Discovery of an Orally Bioavailable Benzimidazole Diacylglycerol Acyltransferase 1 (DGAT1) Inhibitor That Suppresses Body Weight Gain in Diet-Induced Obese Dogs and Postprandial Triglycerides in Humans” (J Med Chem, 2017)
# Legend:
# [1] = Drug metabolism in rat hepatocytes assessed as [3H]-3-(3,5-dimethyl-4-(6-(5-phenyl-1,3,4-oxadiazol-2-yl)-1H-benzo[d]imidazol-2-yl)phenyl)-2,2-dimethylpropanoic acid formation at 12.5 uM after 18 hrs; format: ADME, cell-based, Hepatocyte
# Outline: (§1)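 [3H]-labelled compound (12.5 µM) was incubated for 18 h with rat, dog, monkey or human hepatocytes, and metabolites were profiled.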
# [2] = Drug metabolism in monkey hepatocytes assessed as [3H]-(2S,3S,4S,5R,6S)-3,4,5-trihydroxy-6-(3-(4-(6-(5-(4-methoxyphenyl)-1,3,4-oxadiazol-2-yl)-1H-benzo[d]imidazol-2-yl)-3,5-dimethylphenyl)-2,2-dimethylpropanoyloxy)tetrahydro-2H-pyran-2-carboxylic acid formation at 12.5 uM after 18 hrs; format: ADME, cell-based, Macaca mulatta, Hepatocyte; details: rhesus monkey; outline: as §1
# [3] = Tmax in Sprague-Dawley rat 3 mg/kg, po by LC/MS/MS analysis; format: ADME, organism-based; details: in vivo
# Outline: (§2)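 Male Sprague-Dawley rats, 200-300 g, dosed iv (n = 2) or po (n = 3) as solutions in NMP/PG or PEG400/ETPGS vehicles. Blood was taken from a jugular vein catheter at 0.083 (iv only), 0.25, 0.5, 1, 2, 4, 6 and 8 h into EDTA tubes, and plasma was analysed by LC-MS/MS. Values are means ± SD.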
# Salmonella typhimurium = experiment: Genotoxicity in histidine depleted Salmonella typhimurium TA98 assessed as increase in reverting mutations up to 1000 ug in presence of S9 metabolic activation by Ames test; format: toxicity; details: salmonella enterica subsp. enterica serovar typhimurium
# [4] = target: T1, Diacylglycerol O-acyltransferase 1 (Homo sapiens, UniProt O75907); experiment: Inhibition of recombinant human His6-tagged DGAT1 expressed in Sf9 insect cell membranes assessed as inhibition of triglyceride formation using diolein/oleyl-CoA as substrate after 30 mins by LC/MS/MS analysis
# T1 sequence (O75907 whole entry): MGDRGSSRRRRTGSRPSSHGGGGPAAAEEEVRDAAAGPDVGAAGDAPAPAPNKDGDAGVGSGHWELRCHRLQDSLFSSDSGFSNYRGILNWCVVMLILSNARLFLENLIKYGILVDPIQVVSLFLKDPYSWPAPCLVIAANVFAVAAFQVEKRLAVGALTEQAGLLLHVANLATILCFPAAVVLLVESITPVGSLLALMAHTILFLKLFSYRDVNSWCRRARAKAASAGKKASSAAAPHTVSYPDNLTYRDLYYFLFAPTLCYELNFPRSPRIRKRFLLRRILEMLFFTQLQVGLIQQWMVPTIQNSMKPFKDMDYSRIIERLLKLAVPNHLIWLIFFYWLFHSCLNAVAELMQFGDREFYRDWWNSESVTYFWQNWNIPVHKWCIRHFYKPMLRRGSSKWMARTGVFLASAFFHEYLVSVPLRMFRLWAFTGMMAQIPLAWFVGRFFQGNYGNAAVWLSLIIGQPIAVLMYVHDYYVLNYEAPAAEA
# [5] = Volume of distribution at steady state in Sprague-Dawley rat at 1 mg/kg, iv by LC/MS/MS analysis; format: ADME, organism-based; details: in vivo, read-out: Vdss; outline: as §2
compound,measurement,setting,value
COc1ccc(-c2nnc(-c3ccc4nc(-c5c(C)cc(CC(C)(C)C(=O)O)cc5C)[nH]c4c3)o2)cc1,Drug metabolism,[1],Metabolite_Detected
same,Drug metabolism,[2],Metabolite_Detected
same,Tmax,[3],1.2 h
same,Activity,Salmonella typhimurium,Non-Toxic
same,IC50,[4],17 nM
same,Vd,[5],0.6 L/kg
